# From ChEMBL document CHEMBL1126796, “2-(Alkylamino)nicotinic acid and analogs. Potent angiotensin II antagonists” (J Med Chem, 1993)
# Legend:
# [1] = Cmax value after oral dose of 3.87 mg/kg; format: ADME, organism-based; parameters: dose 3.87 mg/kg, route oral; settings: in vivo
# Summary of the method: (§1)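 Male Sprague-Dawley-derived rats were dosed with compound in normal saline (1 mL/kg), by gavage or as a slow IV bolus into the jugular vein. Heparinized tail-vein blood was taken at 0.25-24 h, extracted liquid-liquid and assayed by reverse-phase HPLC. Cmax is the observed peak concentration and AUC is mean (SEM). F compares oral with IV AUC, corrected for dose and assuming dose proportionality.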
# [2] = Volume of distribution of central compartment (= dose+ plasma concentration at time zero) after intravenous dose of 3.87 mg/kg; format: ADME, organism-based; parameters: dose 3.87 mg/kg, route intravenous; settings: read-out: VI
# Summary of the method: (§2)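 Jugular-vein slow iv bolus (normal saline, 1 mL/kg) in male Sprague-Dawley-derived rats. Plasma was sampled via the tail vein at 0.1–24 h and measured by reverse-phase HPLC after liquid-liquid extraction. Central volume was taken as dose divided by plasma concentration at time zero. Terminal-phase volume was derived from clearance and the plasma elimination rate constant.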
# Rattus norvegicus [3] = assay: % decrease in blood pressure after 24 hours at a dose of 1 mg/kg in male rats by using Furosemide-treated spontaneous hypertensive model; format: functional
# Summary of the method: (§3)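 Male SHR, 20-24 weeks old, pretreated with furosemide 10 mg/kg sc at 22 and 4 h before the experiment; compound dosed orally. Arterial pressure was recorded from an indwelling femoral artery catheter with on-line blood pressure and heart rate analysis. Read-out is % fall in blood pressure at 4 h and at 24 h, ±SEM, with number of rats.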
# Rattus norvegicus [4] = assay: % decrease in blood pressure after 4 hours in male rats at a dose of 0.03 mg/kg by using Renal artery hypertensive model; format: functional
# Summary of the method: (§4)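 Male Sprague-Dawley rats (300-350 g) were made hypertensive by renal artery ligation and used on day 6 or 7 after ligation. Arterial pressure was measured from an indwelling femoral artery catheter, with blood pressure and heart rate recorded on line. Read-out is % decrease in blood pressure at 4 h, ±SEM, with number of rats.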
# [5] = Apparent bioavailability after oral dose of 3.87 mg/kg; format: ADME, organism-based; settings: eutheria, in vivo; summary of the method: as §1
# [6] = Tmax value after oral dose of 3.87 mg/kg; format: ADME, organism-based; parameters: dose 3.87 mg/kg, route oral; settings: in vivo
# Summary of the method: (§5)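 Male Sprague-Dawley-derived rats. Compound was given in normal saline at 1 mL/kg, either as a slow iv bolus into the jugular vein or orally by gavage. Plasma underwent liquid-liquid extraction and reverse-phase HPLC. Terminal elimination half-life and time of observed peak concentration were taken from the profiles.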
# Rattus norvegicus [7] = assay: % decrease in blood pressure after 4 hours at a dose of 3 mg/kg in male rats by using Renal artery hypertensive model; format: functional; summary of the method: as §4
# [8] = Plasma clearance after intravenous dose of 3.87 mg/kg; format: ADME, organism-based; parameters: dose 3.87 mg/kg, route intravenous; settings: read-out: Clp
# Summary of the method: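 Male Sprague-Dawley-derived rats received a slow iv bolus into the jugular vein of the compound in normal saline (1 mL/kg). Tail-vein heparinized blood was drawn from 0.1 to 24 h and assayed by reverse-phase HPLC after liquid-liquid extraction. Total plasma clearance was calculated as dose divided by AUC and reported as mean (SEM).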
# [9] = Half-life period of compound after intravenous dose of 3.87 mg/kg; format: ADME, organism-based; parameters: dose 3.87 mg/kg, route intravenous; settings: in vivo; summary of the method: as §5
# [10] = target: T1, Type-1 angiotensin II receptor A (Rattus norvegicus, UniProt P25095); assay: Binding affinity against angiotensin II receptor from rat liver
# T1 sequence (P25095 whole entry): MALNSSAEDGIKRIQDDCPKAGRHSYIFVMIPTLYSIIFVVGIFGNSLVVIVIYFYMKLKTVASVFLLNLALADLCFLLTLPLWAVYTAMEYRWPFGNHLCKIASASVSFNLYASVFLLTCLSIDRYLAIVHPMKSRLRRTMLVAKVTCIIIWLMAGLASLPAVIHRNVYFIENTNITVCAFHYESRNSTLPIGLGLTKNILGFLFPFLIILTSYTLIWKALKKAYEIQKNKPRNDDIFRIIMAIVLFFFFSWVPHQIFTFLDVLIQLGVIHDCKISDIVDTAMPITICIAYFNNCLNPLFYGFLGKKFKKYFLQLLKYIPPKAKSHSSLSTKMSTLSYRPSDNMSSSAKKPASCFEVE
# Summary of the method: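 Rat liver membranes were incubated with [125I]-saralasin to measure angiotensin II type 1 receptor binding. Nonspecific binding was defined with 1 µM angiotensin.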
# [11] = Half-life period after oral dose of 3.87 mg/kg; format: ADME, organism-based; parameters: dose 3.87 mg/kg, route oral; settings: in vivo; summary of the method: as §5
# [12] = Volume of distribution of the terminal phase (= CLp+ plasma elimination rate constant) after intravenous dose of 3.87 mg/kg; format: ADME, organism-based; parameters: dose 3.87 mg/kg, route intravenous; settings: read-out: Vbeta; summary of the method: as §2
# [13] = Area under curve after oral dose of 3.87 mg/kg; format: ADME, organism-based; parameters: dose 3.87 mg/kg, route oral; settings: in vivo; summary of the method: as §1
# Rattus norvegicus [14] = assay: % decrease in blood pressure after 4 hours at a dose of 1 mg/kg in male rats by using Furosemide-treated spontaneous hypertensive model; format: functional; summary of the method: as §3
# Rattus norvegicus [15] = assay: % decrease in blood pressure after 4 hours in male rats at a dose of 0.3 mg/kg by using Renal artery hypertensive model; format: functional; summary of the method: as §4
# Rattus norvegicus [16] = assay: % decrease in blood pressure after 4 hours in male rats at a dose of 0.1 mg/kg by using Renal artery hypertensive model; format: functional; summary of the method: as §4
# Rattus norvegicus [17] = assay: % decrease in blood pressure after 4 hours at a dose of 10 mg/kg in male rats by using Renal artery hypertensive model; format: functional; summary of the method: as §4
Cmax [1] [ng/mL],Vd [2] [L/kg],bioavailability [5] [%],Tmax [6] [h],clearance [8] [mL/min],half-life [9] [h],Ki [10] [nM],half-life [11] [h],Vd [12] [L/kg],AUC [13] [µg/h/mL],Structure (SMILES),Decrease in blood pressure (Rattus norvegicus [3]) [%],Decrease in blood pressure (Rattus norvegicus [4]) [%],Decrease in blood pressure (Rattus norvegicus [7]) [%],Decrease in blood pressure (Rattus norvegicus [14]) [%],Decrease in blood pressure (Rattus norvegicus [15]) [%],Decrease in blood pressure (Rattus norvegicus [16]) [%],Decrease in blood pressure (Rattus norvegicus [17]) [%]
1590,0.41,66.7,2,1.47,4.5,0.45,3.9,1.78,11.14,CCc1nc2c(C)cc(C)nc2n1Cc1ccc(-c2ccccc2-c2nnn[nH]2)cc1 [L-158809],30,8,32,32,25,15,–
–,–,–,–,–,–,–,–,–,–,CCCCc1nc(Cl)c(C(=O)O)n1Cc1ccc(-c2ccccc2-c2nn[nH]n2)cc1 [CARBOXYLIC ACID METABOLITE],–,–,–,–,–,–,40
